Bioassay records (PubChem)
CHO parental Ca – signal in parental CHO cells, OX1R antagonist counter-screen | parental CHO-K1, ATP-induced calcium, Fluo-8 fluorescence | inhibition, % at 5.6 µM | 330,000 tested, 0.63% active | AID 463079;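 active means inhibition above that plate's mean sample inhibition plus 3 SD, cut at about 26% in these data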;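 further: 0% = ATP-challenged DMSO wells and 100% = DMSO wells without ATP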
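Material: Parental CHO cells | Reagent: ATP | Compound dosing: Single nominal dose of 5.6 µM per compound | Detection: Intracellular calcium via Fluo-8 no-wash fluorescent dye | Read-out: % inhibition of ATP-induced calcium mobilization | Benchmarks: Low control ATP plus DMSO, high control DMSO only | Replicates: Singlicate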
TAAR1 antag – human TAAR1 antagonism; Q96RJ0; CHO RD-HGA16 TAAR1, Fluo-8 calcium fluorescence, antagonist; inhibition, % at 3 µM; 360,000 tested, 1.5% active; AID 624466;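 active means inhibition above a per-plate cutoff, the mean inhibition of test compounds on that plate plus 3 SD, cut at about 49% in these data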;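 further: 0% = DMSO plus EC80 beta-PEA response and 100% = DMSO alone without agonist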
Target sequence (Q96RJ0 whole entry, looked up): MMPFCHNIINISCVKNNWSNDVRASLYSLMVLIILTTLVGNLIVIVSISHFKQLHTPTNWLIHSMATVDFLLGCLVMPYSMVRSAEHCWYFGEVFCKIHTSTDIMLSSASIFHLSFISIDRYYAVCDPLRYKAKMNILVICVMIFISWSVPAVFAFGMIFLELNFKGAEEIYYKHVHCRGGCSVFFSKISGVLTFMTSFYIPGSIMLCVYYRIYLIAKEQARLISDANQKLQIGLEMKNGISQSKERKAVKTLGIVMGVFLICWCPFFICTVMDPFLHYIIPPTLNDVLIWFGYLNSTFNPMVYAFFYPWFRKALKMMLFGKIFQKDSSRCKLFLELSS
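Assay system: CHO-derived RD-HGA16 cells stably expressing human TAAR1 plus Gα16. Timing: 140 s kinetic read after compound, 140 s after agonist. Technique: kinetic Fluo-8 calcium fluorescence measurement. Measure: % inhibition of agonist calcium response.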
OX1R antag-1 – antagonists of human orexin 1 receptor. O43613. CHO/OX1R cells, Fluo-8 calcium fluorescence, orexin A. inhibition, % at 5 µM. 330,000 tested, 0.43% active;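 active means inhibition above its plate's threshold, mean inhibition of all tested compounds on the plate plus 3 SD, cut at about 37% in these data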;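 further: 0% = orexin A challenge wells and 100% = SB-334867-A antagonist wells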
OX1R antag-2 – OX1R (human) antagonism. O43613. OX1R-expressing cells, FRET antagonist read-out. inhibition, % at 6.6 µM. 330,000 tested, 1.8% active. AID 485270; in the data active means inhibition mostly above about 38%, no sharp cut-off; inactive means mostly below about 40%;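 further: 0% = agonist challenge alone and 100% = reference antagonist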
TAAR1 ag – human TAAR1 agonism; CHO RD-HGA16 TAAR1, Fluo-8 calcium fluorescence; vehicle wells 0%, saturating PEA agonist 100%; activation, % at 3 µM; 360,000 tested, 0.99% active; AID 624467; Q96RJ0;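 active means activation above the mean activation of all test compounds in the run plus 3 SD, cut at about 38% in these data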
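Signal – calcium-sensitive Fluo-8 signal, excitation 470-495, emission 515-575 nm · System – RD-HGA16 (CHO) cells co-expressing Gα16 and hTAAR1 · Incubation – 17-24 h seeding, 75 min 37 °C dye, 30 min RT · Compound dosing – 3 µM single concentration · Repeats – no replicates (n 1)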
GPR7 antag – human neuropeptides B/W receptor 1 antagonism. P48145. GPR7-expressing cells, fluorescence antagonist assay. inhibition, % at 4.4 µM. 290,000 tested, 1.1% active. AID 1861; in the data active means inhibition above about 16%, passing the limit was not always enough;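 further: cells stimulated with the agonist NPW; 0% = agonist with vehicle and 100% = vehicle without agonist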
Target sequence (P48145 whole entry, looked up): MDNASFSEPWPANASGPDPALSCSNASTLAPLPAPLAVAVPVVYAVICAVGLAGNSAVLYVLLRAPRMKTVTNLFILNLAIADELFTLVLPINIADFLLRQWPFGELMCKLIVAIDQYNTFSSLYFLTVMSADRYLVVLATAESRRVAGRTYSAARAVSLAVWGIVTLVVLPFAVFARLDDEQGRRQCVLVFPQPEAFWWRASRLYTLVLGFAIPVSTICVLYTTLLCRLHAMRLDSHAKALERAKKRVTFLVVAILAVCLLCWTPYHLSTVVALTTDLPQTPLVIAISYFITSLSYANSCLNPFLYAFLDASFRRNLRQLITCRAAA
TAAR1 nonsel count – counter-screen for TAAR1 antagonists: nonselective antagonists; inhibition, % at 3 µM; counterscreen cell line, calcium fluorescence, antagonist mode; 2,400 tested, 77% active; shares compounds with TAAR1 antag; in the data active means inhibition above about 22%;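 further: CHO-Ga16 host cells stimulated with ATP at an EC80 level; 0% = agonist EC80 plus vehicle and 100% = vehicle without agonist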
TAAR1 antag conf – human TAAR1 antagonism, confirmed; inhibition, % at 3 µM; shares compounds with TAAR1 antag; 2,400 tested, 40% active; TAAR1-expressing cells, fluorescence antagonist read-out; in the data active means inhibition above about 49%;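 further: CHO-Ga16 host cells challenged with agonist PEA near its EC80; 0% = agonist at EC80 plus vehicle and 100% = vehicle with no agonist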
Ga16 nonsel ag – nonselective Ga16 agonism, counter-screen; shares compounds with TAAR1 antag; Ga16-expressing cells, calcium fluorescence, agonist counterscreen; activation, % at 3 µM; 2,400 tested, 18% active; AID 651953; in the data active means activation above about 12%;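 further: 0% = vehicle wells and 100% = saturating stimulus response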
TAAR1 ag counter – activates human TAAR1 in antagonist counter-screen; shares compounds with TAAR1 antag; 2,400 tested, 2% active; AID 651955; hTAAR1 cell line, fluorescence activation, agonist mode; activation, % at 3 µM; in the data active means activation above about 37%;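 further: CHO cells stably expressing TAAR1 with calcium dye readout; 0% = DMSO vehicle and 100% = full agonist response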
* marks the source's active call; other numbers are inactive results; . = no result given. Shown are actives, neighbours in structure and some others; about 4.5% of the full set was active somewhere.

SMILES	CHO parental Ca	TAAR1 antag	OX1R antag-1	OX1R antag-2	TAAR1 ag	GPR7 antag	TAAR1 nonsel count	TAAR1 antag conf	Ga16 nonsel ag	TAAR1 ag counter
O=C(NCCNc1ccc([N+](=O)[O-])cc1)c1ccc(Cl)cc1	-2	-4	2	13	6	7	.	.	.	.
O=C(N/N=C/c1cccc(OC(=O)c2cccc(Br)c2)c1)c1ccncc1	-19	58*	-13	6	13	-5	26*	48	15*	27
CC1CC(C)CN(CCCNC(=O)c2ccc3c(c2)NC(=O)CS3)C1 (stereo not drawn)	-7	-7	-15	-4	1	-8	.	.	.	.
COc1ccc(NC(=O)N2CCN(c3nc(-c4cccc(OC)c4)cs3)CC2)cc1	3	64*	0	10	10	1	38*	59*	8	1
Cc1cccc(OCC(=O)Nc2cccc(-c3nnc(-c4ccccc4)o3)c2)c1C	-8	69*	-30	15	8	-12	32*	60*	7	3
COc1ccc(CN2CCN(C(c3ccc(F)cc3)c3ccc(F)cc3)CC2)c(OC)c1OC	-33	56*	-38	11	2	.	19	29	5	11
N#Cc1ccc(-c2c(-c3ccccc3)ncc3cc(F)ccc23)cc1	-29	59*	-16	12	1	.	18	44	1	3
CCN(CC)S(=O)(=O)c1ccc(/C=C/C(=O)Nc2cccc(F)c2)cc1	-2	58*	-14	23	10	10	39*	62*	10	7
NC(=O)N/N=C/c1cn(-c2ccccc2)nc1-c1cccs1	-7	3	-12	28	3	-7	.	.	.	.
COCCN1Cc2cc(C(=O)OC)c3c(c2C1=O)c1cc(OC)ccc1n3C(=O)c1ccccc1	.	74*	.	.	15	.	34*	58*	7	8
O=[N+]([O-])c1cccc(-c2ccc3nnc(SCc4cccnc4)n3n2)c1	.	-11	.	.	-3	.	.	.	.	.
CC1=CC(C)(C)N(C(=O)c2ccccc2)c2ccccc21	-6	12	-21	10	26	-8	.	.	.	.
O=C(c1cc2cc(Br)cc(Br)c2oc1=O)N1CCCc2ccccc21	.	.	.	.	.	-2	.	.	.	.
Cc1[nH]c2ccccc2c1CC(=O)Nc1ccc(Nc2cccnc2)c(-c2ccc(OC(F)(F)F)cc2)c1	.	-2	.	.	3	.	.	.	.	.
COc1ccc(-c2cccc3[nH]c4c(c23)CCN2C(=O)[C@H]3[C@H](C)ON(C)[C@H]3C[C@@H]42)cc1	.	50*	.	.	9	.	22*	33	8	8
CCC(=O)N1CCN(c2ccc(NC(=O)COc3ccccc3[N+](=O)[O-])cc2)CC1	-16	86*	-24	20	21	-1	32*	57*	14*	15
C=CCn1c(SCC(=O)Nc2ccc(F)cc2)nnc1-c1cnccn1	-19	-15	-3	-1	1	2	.	.	.	.
Cc1ccc(OCc2cc(C(=O)N3CCC(Oc4cccnc4)CC3)no2)cc1C	12	19	24	28	3	-12	.	.	.	.
CCO[C@H]1OC(C(=O)NCc2nc3ccccc3[nH]2)=C[C@@H](c2csc3ccccc23)[C@@H]1CCCO	-21	54*	-18	21	29	-10	26*	31	6	5
O=C(OCC(=O)c1c[nH]c2ccccc12)c1ccco1	-7	-23	-11	20	28	-8	.	.	.	.
CCc1cc2c3c(c1)C(C)CC(C)(C)N3C(=O)/C2=C1\SC(=O)NC1=O (stereo not drawn)	-5	-21	-20	4	1	-18	.	.	.	.
COc1ccc(C2c3[nH]c4ccccc4c3C[C@H]3C(=O)N(c4ccccc4C(=O)NCCN4CCOCC4)C(=O)N23)cc1 (stereo partly drawn)	-17	53*	-15	6	8	1	20	30	7	4
CCc1nn(CCCC(=O)N2CCN(c3cccc(C)c3C)CC2)c(=O)c2cc3occc3n12	-50	33	-36	2	4	-4	.	.	.	.
COCc1ccc(-c2c(-c3ccsc3)oc(=O)c3cc(OC)c(OC)cc23)cc1	-18	58*	-22	13	2	.	17	33	2	1
CC[C@@]1(O)C(=O)OCc2c1cc1n(c2=O)Cc2cc3c(N)cccc3nc2-1	-3	-18	-11	52	0	.	.	.	.	.
SMILES	CHO parental Ca	TAAR1 antag	OX1R antag-1	OX1R antag-2	TAAR1 ag	GPR7 antag	TAAR1 nonsel count	TAAR1 antag conf	Ga16 nonsel ag	TAAR1 ag counter
Cc1ccc(C)c(NC(=O)c2nnn(Cc3ccccc3)c2N)c1	-3	-7	-2	8	13	11	.	.	.	.
Cc1cc(C)c(C)c(S(=O)(=O)N2CCC(C(=O)N(C)Cc3nc4ccccc4c(=O)[nH]3)CC2)c1C	.	59*	.	.	34	.	28*	43	8	12
COc1ccc(-c2coc3c(C(=O)NCC4CC4)cccc23)c(C)c1	.	-12	.	.	4	.	.	.	.	.
Cc1oc(C(=O)O)cc1COc1cccc2cccnc12	-12	8	6	13	12	-1	.	.	.	.
CCOC(=O)C1(C)CCCN(C(=O)c2ccc(OC(F)F)cc2)C1 (stereo not drawn)	.	-12	.	.	0	.	.	.	.	.
CCOCC(=O)Nc1c(C(=O)N2CCN(c3ncccn3)CC2)oc2ccccc12	-2	20	-14	5	6	-3	.	.	.	.
COc1ccc(NC(=O)c2ccc(-c3ccccc3)cc2)cc1S(=O)(=O)N1CCOCC1	-5	87*	-2	17	16	0	47*	61*	14*	9
C[C@H]1CNC(=O)c2c(C(=O)Nc3ccc(CNC(=O)OC(C)(C)C)cc3)ncn21	.	55*	.	.	14	.	34*	46	9	5
O=C(CCNS(=O)(=O)c1cccs1)NC1CCN(Cc2ccccc2)CC1	-8	-1	-16	1	6	-7	.	.	.	.
N#C/C(=C\c1ccncc1)c1nc2ccccc2[nH]1	.	11	.	.	14	-4	.	.	.	.
Nc1c(-c2cccc([N+](=O)[O-])c2)nc2ccccn12	-22	-17	-35	32	-2	-3	.	.	.	.
C(=N\Nc1ccc2nncn2n1)/c1ccco1	2	-21	4	15	5	-10	.	.	.	.
